Experimental data reported in ChEMBL document CHEMBL3232894, “Discovery of AMG 925, a FLT3 and CDK4 dual kinase inhibitor with preferential affinity for the activated state of FLT3” (J Med Chem, 2014).

Tested on: MOLM-13
Test: Antiproliferative activity against human MOLM13 cells harboring FLT3 ITD mutant assessed as incorporation of [3H]thymidine into DNA after 72 hrs by beta-plate counting analysis
Format: functional, cell-based
Conditions: not given

IC50 [µM] | Structure (SMILES)
0.037 | C[C@H]1CC[C@H](n2c3cnccc3c3cnc(Nc4ccc(N5CCN(C(=O)CO)CC5)nn4)nc32)CC1
0.03 | CS(=O)(=O)CC1CCN(c2ccc(Nc3ncc4c5ccncc5n([C@H]5CC[C@H](C)CC5)c4n3)nn2)CC1
0.01 | CN(C)C1CCN(c2ccc(Nc3ncc4c5ccncc5n([C@H]5CC[C@H](C)CC5)c4n3)nc2)CC1
0.005 | C[C@H]1CC[C@H](n2c3cnccc3c3cnc(Nc4ccc(N5CCNCC5)nc4)nc32)CC1
0.096 | CC(=O)c1c(C)c2cnc(Nc3ccc(N4CCNCC4)cn3)nc2n(C2CCCC2)c1=O [PALBOCICLIB]
0.004 | COc1nc(Nc2ncc3c4ccncc4n([C@H]4CC[C@H](C)CC4)c3n2)ccc1N1CCC2(CCC(=O)N2)CC1

Tested on: MOLM-13
Test: Induction of apoptosis in human MOLM13 cells harboring FLT3 ITD mutant at 1 uM after 48 hrs by Annexin V/Sytox Green staining based flow cytometry
Format: functional
Conditions: not given
Summary of the method: (§1)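 MOLM13, sorafenib-resistant MOLM13 and U937 cells were each exposed to compound at 1 μM for 48 h. Cells were then stained with Annexin V/Sytox Green and analysed by flow cytometry. Readout is apoptotic cells as a percentage of all cells analysed.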

Structure (SMILES) | Activity [%]
CC(=O)c1c(C)c2cnc(Nc3ccc(N4CCNCC4)cn3)nc2n(C2CCCC2)c1=O [PALBOCICLIB] | 16.95

Biological target: Cyclin-dependent kinase 1/cyclin B1 (Homo sapiens, UniProt P06493)
Sequence (P06493 whole entry): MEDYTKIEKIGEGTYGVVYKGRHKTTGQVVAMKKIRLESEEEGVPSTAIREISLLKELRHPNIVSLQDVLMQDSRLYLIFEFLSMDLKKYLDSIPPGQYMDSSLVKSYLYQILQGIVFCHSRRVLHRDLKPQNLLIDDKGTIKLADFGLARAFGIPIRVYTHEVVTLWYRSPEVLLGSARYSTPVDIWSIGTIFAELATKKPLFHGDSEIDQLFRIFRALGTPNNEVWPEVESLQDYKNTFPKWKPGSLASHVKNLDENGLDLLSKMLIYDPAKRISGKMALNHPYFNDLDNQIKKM
Sequence (P14635 whole entry, further chain): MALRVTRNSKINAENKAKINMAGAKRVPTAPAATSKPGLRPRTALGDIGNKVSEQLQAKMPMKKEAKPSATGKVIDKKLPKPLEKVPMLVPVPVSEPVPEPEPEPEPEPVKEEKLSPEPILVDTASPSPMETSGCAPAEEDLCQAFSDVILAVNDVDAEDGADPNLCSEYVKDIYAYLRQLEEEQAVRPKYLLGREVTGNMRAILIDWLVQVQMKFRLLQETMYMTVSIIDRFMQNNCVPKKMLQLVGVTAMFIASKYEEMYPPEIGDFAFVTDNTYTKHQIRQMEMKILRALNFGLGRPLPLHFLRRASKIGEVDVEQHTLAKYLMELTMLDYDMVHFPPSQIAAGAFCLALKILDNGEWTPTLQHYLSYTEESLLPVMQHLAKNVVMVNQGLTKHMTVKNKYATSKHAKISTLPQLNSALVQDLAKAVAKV
Test: Inhibition of CDK1/cyclin B (unknown origin) using histone H1 as substrate after 60 mins by scintillation counting analysis in presence of [r-33P]ATP
Format: protein-complex assay
Conditions: not given

IC50 [µM] | Structure (SMILES)
1.05 | C[C@H]1CC[C@H](n2c3cnccc3c3cnc(Nc4ccc(N5CCN(C(=O)CO)CC5)nn4)nc32)CC1
3.97 | CS(=O)(=O)CC1CCN(c2ccc(Nc3ncc4c5ccncc5n([C@H]5CC[C@H](C)CC5)c4n3)nn2)CC1
3.29 | CN(C)C1CCN(c2ccc(Nc3ncc4c5ccncc5n([C@H]5CC[C@H](C)CC5)c4n3)nc2)CC1
0.024 | C[C@H]1CC[C@H](n2c3cnccc3c3cnc(Nc4ccc(N5CCNCC5)nc4)nc32)CC1
1.06 | COc1nc(Nc2ncc3c4ccncc4n([C@H]4CC[C@H](C)CC4)c3n2)ccc1N1CCC2(CCC(=O)N2)CC1

Tested on: not listed separately
Test: Oral bioavailability in rat
Format: ADME, organism-based
Conditions: in vivo
Summary of the method: (§2)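 Intravenous and oral (gavage, solution) PK in rat, dog and cynomolgus monkey. The rat vehicle for both routes was water/acetate/tween at pH 4, 96/3/1 (v/v/v). Dog and monkey iv doses used 40% PG aqueous solution at pH 2, and their oral doses used 20% captisol aqueous solution.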

bioavailability [%] | Structure (SMILES)
22 | C[C@H]1CC[C@H](n2c3cnccc3c3cnc(Nc4ccc(N5CCN(C(=O)CO)CC5)nn4)nc32)CC1
23 | CS(=O)(=O)CC1CCN(c2ccc(Nc3ncc4c5ccncc5n([C@H]5CC[C@H](C)CC5)c4n3)nn2)CC1
44 | CN(C)C1CCN(c2ccc(Nc3ncc4c5ccncc5n([C@H]5CC[C@H](C)CC5)c4n3)nc2)CC1
65 | COc1nc(Nc2ncc3c4ccncc4n([C@H]4CC[C@H](C)CC4)c3n2)ccc1N1CCC2(CCC(=O)N2)CC1

Tested on: not listed separately
Test: Clearance in iv dosed rat
Format: ADME, organism-based
Conditions: in vivo
Summary of the method: as §2

clearance [mL/min/kg] | Structure (SMILES)
2 | C[C@H]1CC[C@H](n2c3cnccc3c3cnc(Nc4ccc(N5CCN(C(=O)CO)CC5)nn4)nc32)CC1
3.33 | CS(=O)(=O)CC1CCN(c2ccc(Nc3ncc4c5ccncc5n([C@H]5CC[C@H](C)CC5)c4n3)nn2)CC1
35 | CN(C)C1CCN(c2ccc(Nc3ncc4c5ccncc5n([C@H]5CC[C@H](C)CC5)c4n3)nc2)CC1
15.2 | COc1nc(Nc2ncc3c4ccncc4n([C@H]4CC[C@H](C)CC4)c3n2)ccc1N1CCC2(CCC(=O)N2)CC1

Biological target: Cyclin-dependent kinase 4/cyclin D1 (Homo sapiens, UniProt P11802)
Sequence (P11802 whole entry): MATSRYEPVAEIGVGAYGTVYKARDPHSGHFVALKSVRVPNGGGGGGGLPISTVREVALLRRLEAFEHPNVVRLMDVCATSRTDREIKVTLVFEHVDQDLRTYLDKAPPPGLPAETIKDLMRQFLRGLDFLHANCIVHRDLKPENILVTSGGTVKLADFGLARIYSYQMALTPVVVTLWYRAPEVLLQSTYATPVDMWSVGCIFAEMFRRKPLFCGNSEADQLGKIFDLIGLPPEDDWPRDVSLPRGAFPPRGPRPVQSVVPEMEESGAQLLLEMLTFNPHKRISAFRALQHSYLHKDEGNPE
Sequence (P24385 whole entry, further chain): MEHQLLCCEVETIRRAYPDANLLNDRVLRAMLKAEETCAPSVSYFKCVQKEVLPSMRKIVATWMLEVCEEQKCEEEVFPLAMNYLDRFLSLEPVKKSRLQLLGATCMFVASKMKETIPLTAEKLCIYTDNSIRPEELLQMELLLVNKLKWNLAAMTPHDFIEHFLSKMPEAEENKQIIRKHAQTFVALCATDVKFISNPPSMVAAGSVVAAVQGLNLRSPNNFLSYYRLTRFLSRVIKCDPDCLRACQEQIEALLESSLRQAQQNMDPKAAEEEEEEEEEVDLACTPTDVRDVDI
Test: Inhibition of CDK4/cyclin D1 (unknown origin) using Rb as substrate after 60 mins by scintillation counting analysis in presence of [r-33P]ATP
Format: protein-complex assay
Conditions: not given

IC50 [µM] | Structure (SMILES)
0.003 | C[C@H]1CC[C@H](n2c3cnccc3c3cnc(Nc4ccc(N5CCN(C(=O)CO)CC5)nn4)nc32)CC1
0.009 | CS(=O)(=O)CC1CCN(c2ccc(Nc3ncc4c5ccncc5n([C@H]5CC[C@H](C)CC5)c4n3)nn2)CC1
0.002 | CN(C)C1CCN(c2ccc(Nc3ncc4c5ccncc5n([C@H]5CC[C@H](C)CC5)c4n3)nc2)CC1
0.003 | C[C@H]1CC[C@H](n2c3cnccc3c3cnc(Nc4ccc(N5CCNCC5)nc4)nc32)CC1
0.013 | COc1nc(Nc2ncc3c4ccncc4n([C@H]4CC[C@H](C)CC4)c3n2)ccc1N1CCC2(CCC(=O)N2)CC1

Tested on: not listed separately
Test: Drug uptake in CrTac:NCR-Foxn1nu (NCR) nude mouse at 150 mg/kg, po after 3 hrs
Format: ADME, organism-based
Design: dose 150 mg/kg, route oral
Conditions: in vivo, read-out: Drug uptake
Summary of the method: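 Total plasma drug concentration in mouse PK studies, taken 3 h after a 150 mg/kg oral dose.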

concentration at 3 h [µM] | Structure (SMILES)
10.9 | C[C@H]1CC[C@H](n2c3cnccc3c3cnc(Nc4ccc(N5CCN(C(=O)CO)CC5)nn4)nc32)CC1

Tested on: MOLM-13
Test: Induction of apoptosis in sorafenib-resistant human MOLM13 cells harboring FLT3 ITD+D835Y mutant at 1 uM after 48 hrs by Annexin V/Sytox Green staining based flow cytometry
Format: functional
Conditions: not given
Summary of the method: as §1

Structure (SMILES) | Activity [%]
CC(=O)c1c(C)c2cnc(Nc3ccc(N4CCNCC4)cn3)nc2n(C2CCCC2)c1=O [PALBOCICLIB] | 8.35

Tested on: not listed separately
Test: Antiproliferative activity against Rb-negative human MDA-MB-436 cells assessed as incorporation of [3H]thymidine into DNA after 72 hrs by beta-plate counting analysis
Format: functional
Conditions: not given

Structure (SMILES) | IC50 [µM]
C[C@H]1CC[C@H](n2c3cnccc3c3cnc(Nc4ccc(N5CCN(C(=O)CO)CC5)nn4)nc32)CC1 | 1.19
CS(=O)(=O)CC1CCN(c2ccc(Nc3ncc4c5ccncc5n([C@H]5CC[C@H](C)CC5)c4n3)nn2)CC1 | 10
CN(C)C1CCN(c2ccc(Nc3ncc4c5ccncc5n([C@H]5CC[C@H](C)CC5)c4n3)nc2)CC1 | 1.25
C[C@H]1CC[C@H](n2c3cnccc3c3cnc(Nc4ccc(N5CCNCC5)nc4)nc32)CC1 | 0.038
COc1nc(Nc2ncc3c4ccncc4n([C@H]4CC[C@H](C)CC4)c3n2)ccc1N1CCC2(CCC(=O)N2)CC1 | 7.5

Tested on: MOLM-13
Test: cells
Conditions: Homo sapiens

IC50 [µM] | Structure (SMILES)
0.096 | CC(=O)c1c(C)c2cnc(Nc3ccc(N4CCNCC4)cn3)nc2n(C2CCCC2)c1=O [PALBOCICLIB]

Tested on: COLO 205
Test: Antiproliferative activity against Rb-positive human COLO205 cells assessed as incorporation of [14C]thymidine into DNA after 72 hrs by beta-plate counting analysis
Conditions: not given

IC50 [µM] | Structure (SMILES)
0.031 | C[C@H]1CC[C@H](n2c3cnccc3c3cnc(Nc4ccc(N5CCN(C(=O)CO)CC5)nn4)nc32)CC1
0.019 | CS(=O)(=O)CC1CCN(c2ccc(Nc3ncc4c5ccncc5n([C@H]5CC[C@H](C)CC5)c4n3)nn2)CC1
0.01 | CN(C)C1CCN(c2ccc(Nc3ncc4c5ccncc5n([C@H]5CC[C@H](C)CC5)c4n3)nc2)CC1
0.007 | C[C@H]1CC[C@H](n2c3cnccc3c3cnc(Nc4ccc(N5CCNCC5)nc4)nc32)CC1
0.036 | CC(=O)c1c(C)c2cnc(Nc3ccc(N4CCNCC4)cn3)nc2n(C2CCCC2)c1=O [PALBOCICLIB]
0.044 | COc1nc(Nc2ncc3c4ccncc4n([C@H]4CC[C@H](C)CC4)c3n2)ccc1N1CCC2(CCC(=O)N2)CC1

Tested on: U-937
Test: Antiproliferative activity against human U937 cells assessed as incorporation of [3H]thymidine into DNA after 72 hrs by beta-plate counting analysis
Conditions: not given

IC50 [µM] | Structure (SMILES)
0.14 | CC(=O)c1c(C)c2cnc(Nc3ccc(N4CCNCC4)cn3)nc2n(C2CCCC2)c1=O [PALBOCICLIB]

Tested on: U-937
Test: Induction of apoptosis in human U937 cells harboring wild type FLT3 at 1 uM after 48 hrs by Annexin V/Sytox Green staining based flow cytometry
Format: functional
Conditions: not given
Summary of the method: as §1

Structure (SMILES) | Activity [%]
CC(=O)c1c(C)c2cnc(Nc3ccc(N4CCNCC4)cn3)nc2n(C2CCCC2)c1=O [PALBOCICLIB] | 9.09

Biological target: T1, Receptor-type tyrosine-protein kinase FLT3 (Homo sapiens, UniProt P36888)
T1 sequence (P36888 whole entry): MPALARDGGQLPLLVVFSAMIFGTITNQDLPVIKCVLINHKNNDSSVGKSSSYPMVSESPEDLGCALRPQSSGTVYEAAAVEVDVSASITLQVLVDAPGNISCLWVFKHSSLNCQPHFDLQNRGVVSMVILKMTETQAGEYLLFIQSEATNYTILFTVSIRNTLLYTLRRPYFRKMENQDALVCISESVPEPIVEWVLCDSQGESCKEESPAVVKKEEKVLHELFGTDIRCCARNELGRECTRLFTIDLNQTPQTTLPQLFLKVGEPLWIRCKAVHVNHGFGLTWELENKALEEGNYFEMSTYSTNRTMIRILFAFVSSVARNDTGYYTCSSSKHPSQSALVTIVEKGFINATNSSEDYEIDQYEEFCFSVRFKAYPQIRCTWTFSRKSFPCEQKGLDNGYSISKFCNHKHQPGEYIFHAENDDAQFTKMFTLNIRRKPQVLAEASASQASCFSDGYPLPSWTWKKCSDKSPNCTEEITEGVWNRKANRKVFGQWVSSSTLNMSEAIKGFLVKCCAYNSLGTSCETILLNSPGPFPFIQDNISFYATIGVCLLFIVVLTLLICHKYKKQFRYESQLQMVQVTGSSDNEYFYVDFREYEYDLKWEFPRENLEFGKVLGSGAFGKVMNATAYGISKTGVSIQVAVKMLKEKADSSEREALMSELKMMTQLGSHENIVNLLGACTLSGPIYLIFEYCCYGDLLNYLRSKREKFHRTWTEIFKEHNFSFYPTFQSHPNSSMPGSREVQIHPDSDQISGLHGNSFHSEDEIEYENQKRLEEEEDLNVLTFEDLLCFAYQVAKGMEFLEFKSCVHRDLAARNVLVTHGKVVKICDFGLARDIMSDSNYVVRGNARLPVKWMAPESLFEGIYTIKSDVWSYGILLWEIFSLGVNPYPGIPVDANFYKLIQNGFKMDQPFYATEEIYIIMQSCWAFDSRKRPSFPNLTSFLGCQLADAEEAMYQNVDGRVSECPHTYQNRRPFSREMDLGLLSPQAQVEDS
Test: Inhibition of GST-fused human FLT3 cytoplasmic domain (amino acids 564 to 993) using Ulight-JAK1 as substrate after 1 hr by TR-FRET assay
Conditions: not given

IC50 [µM] | Structure (SMILES)
0.008 | C[C@H]1CC[C@H](n2c3cnccc3c3cnc(Nc4ccc(N5CCN(C(=O)CO)CC5)nn4)nc32)CC1
0.008 | CS(=O)(=O)CC1CCN(c2ccc(Nc3ncc4c5ccncc5n([C@H]5CC[C@H](C)CC5)c4n3)nn2)CC1
0.002 | CN(C)C1CCN(c2ccc(Nc3ncc4c5ccncc5n([C@H]5CC[C@H](C)CC5)c4n3)nc2)CC1
0.0003 | C[C@H]1CC[C@H](n2c3cnccc3c3cnc(Nc4ccc(N5CCNCC5)nc4)nc32)CC1
0.0006 | COc1nc(Nc2ncc3c4ccncc4n([C@H]4CC[C@H](C)CC4)c3n2)ccc1N1CCC2(CCC(=O)N2)CC1
